Hits are enriched below; roughly 3.5% of the tested compounds scored in any of these assays.
MrgX1 antagonist: antagonists of human MrgX1 receptor, primary screen, HEK293 cells, Fluo-4 calcium flux. B-score at 10 µM. BAM8-22 antagonism; stronger effect = lower value. AID 588676, 2011. Mas-related G-protein coupled receptor member X1 (Homo sapiens), Q96LB2. hit rate 1.3% among 310,000;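 active means calcium-response B-score plate-corrected more than 3 library SD below zero, starting fluorescence within 5 deviations, no agonist response on first addition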;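 further: peak minus trough fluorescence over baseline after final BAM8-22 challenge near maximal dose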
Target sequence (Q96LB2 whole entry, looked up): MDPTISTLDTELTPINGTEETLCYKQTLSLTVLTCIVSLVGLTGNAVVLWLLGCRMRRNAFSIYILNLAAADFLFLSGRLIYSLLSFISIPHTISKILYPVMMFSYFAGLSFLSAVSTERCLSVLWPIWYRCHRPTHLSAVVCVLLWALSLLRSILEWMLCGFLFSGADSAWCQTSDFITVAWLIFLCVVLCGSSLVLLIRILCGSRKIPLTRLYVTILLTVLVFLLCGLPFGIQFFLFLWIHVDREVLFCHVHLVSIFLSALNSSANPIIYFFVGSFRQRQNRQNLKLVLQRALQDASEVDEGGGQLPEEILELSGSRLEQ
RGS4 pot: RGS4 potentiators or activators, primary screen, cell-based, HEK293 M3R inducible RGS4, calcium flux. carbachol calcium flux Fluo4; stronger effect = lower value. B-score at 10 µM. hit rate 0.92% among 310,000;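 active means B-score of the integrated calcium signal more than 4 SD below the library mean, with starting fluorescence not abnormally high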;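 further: negative B-score means reduced calcium response which marks RGS4 activation or potentiation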
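Assay system: Inducible-RGS4 HEK293 cells carrying M3 receptor | Schedule: Compound preincubation 20 min at room temperature before agonist | Signal: Kinetic calcium fluorescence imaging with Fluo4-AM dye, 2 µM | Read-out basis: B score from integrated fluorescence ratio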
MrgX1 PAM: positive allosteric modulators of MrgX1, primary screen, HEK293 cells, Fluo-4 calcium flux; hit rate 0.63% among 310,000; B-score at 10 µM; FDSS; stronger effect = higher value; Mas-related G-protein coupled receptor member X1 (Homo sapiens), Q96LB2;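 active means plate-corrected calcium response at least 3 library SD above typical, normal starting fluorescence, not activating the receptor alone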;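 further: compound read alongside a low EC10 to EC30 dose of BAM8-22 agonist; peak minus trough fluorescence over baseline measured at the second addition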
RGS4 block: RGS4 inhibitors, primary screen, cell-based, HEK293 M3R inducible RGS4, calcium flux | Fluo-4 calcium flux; stronger effect = higher value; triggered by carbachol at its EC20 | B-score at 10 µM | hit rate 0.45% among 310,000;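 active means B-score, a plate-corrected calcium signal, over three deviations above library mean, with baseline fluorescence within five deviations of library mean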;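 further: RGS4 expression induced by doxycycline in cells with stable M3 receptor; B-score is computed from the integrated fluorescence ratio over baseline after carbachol; higher B-score means a larger calcium signal and so more RGS4 inhibition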
Target sequence (P49798 whole entry, looked up): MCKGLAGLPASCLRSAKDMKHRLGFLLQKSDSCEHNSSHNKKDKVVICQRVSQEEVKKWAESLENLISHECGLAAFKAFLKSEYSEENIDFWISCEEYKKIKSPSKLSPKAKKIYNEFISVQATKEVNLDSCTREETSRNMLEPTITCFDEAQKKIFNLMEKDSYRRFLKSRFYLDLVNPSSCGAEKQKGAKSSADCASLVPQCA
MrgX1 agonist: agonists of human MrgX1 receptor, primary screen, HEK293 cells, Fluo-4 calcium flux. Mas-related G-protein coupled receptor member X1 (Homo sapiens), Q96LB2. Fluo-4 calcium fluorescence, agonist mode; stronger effect = higher value. B-score at 10 µM. hit rate 0.44% among 310,000. AID 588627, 2011;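 active means calcium response B-score plate-corrected fluorescence ratio at least 3 library SD, with starting fluorescence B-score inside 5 SD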
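System – MrgX1-expressing HEK293 cells · Incubation – cells plated overnight, dye loaded 0.5 h 37 °C, 0.5 h room temperature · Technique – kinetic Fluo-4 NW fluorescence of intracellular calcium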
MrgX1 antag conf: MrgX1 receptor antagonists, duplicate retest, confirmation, HEK293 cells, Fluo-4 calcium flux; shares compounds with MrgX1 antagonist; BAM8-22 calcium flux; stronger effect = lower value; remaining BAM8-22 calcium response % of control (stronger effect = lower value), % at 10 µM; hit rate 19% among 2,300;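 active means remaining agonist calcium response no higher than 100% minus 3 SD of agonist-only control wells, with starting fluorescence near control levels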;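 further: agonist BAM8-22 given at a near maximal EC90 to ECmax level; peak minus minimum fluorescence divided by baseline after agonist addition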
HEK293 Ca flux: nonspecific calcium signal in parental HEK293, confirmation, counter-screen for MrgX1 antagonist project, parental HEK293 cells, Fluo-4 calcium flux; AID 624111, 2012; hit rate 2% among 4,000; fluorescence ratio F(max-min)/F0 at 10 µM; Fluo-4 calcium fluorescence, FDSS; shares compounds with MrgX1 antagonist;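 active means duplicate-averaged calcium fluorescence ratio at least three times the standard deviation of buffer wells, a nonspecific response in parental cells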
HEK293 Ca counter: calcium response in parental HEK293 cells, primary screen, counter-screen for MrgX1 allosteric activator project, cell-based, Fluo-4 calcium flux, duplicate; fluorescence ratio F(max-min)/F0 at 10 µM; hit rate 0.4% among 4,000; shares compounds with MrgX1 antagonist; Fluo-4 fluorescence ratio; stronger effect = higher value;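 active means calcium fluorescence ratio, averaged over duplicates, at least 3 SD of the buffer-well ratio, meaning a nonspecific response in receptor-free cells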;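 further: untransfected parental HEK293 lacking MrgX1 used as counterscreen for MrgX1 allosteric activators; fluorescence change taken during the second addition on a kinetic imager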
HEK293 Ca cntr2: calcium response in parental HEK293 cells, primary screen, counter-screen for MrgX1 agonist project, cell-based, Fluo-4 calcium flux, duplicate, agonist mode | Fluo-4 calcium fluorescence (FDSS); stronger effect = higher value | shares compounds with MrgX1 antagonist | hit rate 8.7% among 4,000 | fluorescence ratio F(max-min)/F0 at 10 µM;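 active means calcium fluorescence ratio at least three times the spread of buffer wells, meaning a non-specific response in parental cells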
Hits are given with their value.

What do the screens show for `COc1ccc2nc(C)cc(NCc3ccc(F)cc3)c2c1`?
MrgX1 antagonist: -8.44; RGS4 pot: inactive; MrgX1 PAM: inactive; RGS4 block: inactive; MrgX1 agonist: inactive; MrgX1 antag conf: inactive; HEK293 Ca flux: inactive; HEK293 Ca counter: inactive; HEK293 Ca cntr2: inactive

How did CC(C)CN(C(=O)c1ccco1)c1nc2ccccc2s1 do in these assays?
MrgX1 antagonist: inactive; RGS4 pot: inactive; MrgX1 PAM: inactive; RGS4 block: inactive; MrgX1 agonist: inactive

What do the screens show for `COc1ccc(NC(=O)CCOc2ccccc2C)cc1S(=O)(=O)N1CCCCC1`?
MrgX1 antagonist: -5.39; RGS4 pot: inactive; MrgX1 PAM: inactive; RGS4 block: inactive; MrgX1 agonist: inactive; MrgX1 antag conf: inactive; HEK293 Ca flux: inactive; HEK293 Ca counter: inactive; HEK293 Ca cntr2: inactive

Results for Cc1cc(C)c(S(=O)(=O)Nc2cccc(S(=O)(=O)N3CCOCC3)c2)c(C)c1 ?
MrgX1 antagonist: inactive; RGS4 pot: inactive; MrgX1 PAM: inactive; RGS4 block: inactive; MrgX1 agonist: inactive

How did CCCCN(C(=O)CC1OC(=O)c2ccccc21)c1c(N)n(CCCC)c(=O)[nH]c1=O (stereo unspecified) do in these assays?
MrgX1 antagonist: inactive; RGS4 pot: inactive; MrgX1 PAM: inactive; RGS4 block: inactive; MrgX1 agonist: inactive

How did O=C(CSc1ccc(Br)cc1)N1CCN(C(=O)c2ccco2)CC1 do in these assays?
MrgX1 antagonist: inactive; RGS4 pot: inactive; MrgX1 PAM: inactive; RGS4 block: inactive; MrgX1 agonist: inactive

What do the screens show for `Cc1ccc(C)c(S(=O)(=O)C(C#N)c2nc3ccccc3nc2N2CC(C)OC(C)C2)c1` (stereo unspecified)?
MrgX1 antagonist: -7.42; RGS4 pot: inactive; MrgX1 PAM: inactive; RGS4 block: inactive; MrgX1 agonist: inactive; MrgX1 antag conf: 81.4%; HEK293 Ca flux: inactive; HEK293 Ca counter: inactive; HEK293 Ca cntr2: 55.8

Results for CCOC(=O)c1cnc2c(cnn2C)c1NCCC(O)C(F)(F)F (stereo unspecified) ?
MrgX1 antagonist: -4.76; RGS4 pot: inactive; MrgX1 PAM: inactive; RGS4 block: inactive; MrgX1 agonist: inactive; MrgX1 antag conf: inactive; HEK293 Ca flux: inactive; HEK293 Ca counter: inactive; HEK293 Ca cntr2: inactive

How did CCOC(=O)c1cnc(-c2ccccc2)nc1N(C)C do in these assays?
MrgX1 antagonist: inactive; RGS4 pot: inactive; MrgX1 PAM: inactive; RGS4 block: inactive; MrgX1 agonist: inactive

What do the screens show for `Cc1nc(-c2ccccc2)nc2sc(C(=O)c3ccc(F)cc3)c(N)c12`?
MrgX1 antagonist: -4.6; RGS4 pot: inactive; MrgX1 PAM: inactive; RGS4 block: inactive; MrgX1 agonist: inactive; MrgX1 antag conf: 78%; HEK293 Ca flux: inactive; HEK293 Ca counter: inactive; HEK293 Ca cntr2: inactive

Results for CCn1c2ccccc2c2cc(CN3CCN(S(=O)(=O)Cc4ccccc4)CC3)ccc21 ?
MrgX1 antagonist: -8.1; RGS4 pot: inactive; MrgX1 PAM: inactive; RGS4 block: inactive; MrgX1 agonist: inactive; MrgX1 antag conf: 80%; HEK293 Ca flux: inactive; HEK293 Ca counter: inactive; HEK293 Ca cntr2: inactive

Results for O=C(Nc1nsc(-c2ccccc2)n1)c1cccs1 ?
MrgX1 antagonist: -10; RGS4 pot: inactive; MrgX1 PAM: inactive; RGS4 block: inactive; MrgX1 agonist: inactive; MrgX1 antag conf: inactive; HEK293 Ca flux: inactive; HEK293 Ca counter: inactive; HEK293 Ca cntr2: inactive

Results for COc1cc(-c2nnc(CSc3nnc(Nc4ccc(C(C)C)cc4)s3)o2)cc(OC)c1OC ?
MrgX1 antagonist: inactive; RGS4 pot: inactive; MrgX1 PAM: inactive; RGS4 block: inactive; MrgX1 agonist: inactive

What do the screens show for `O=C(Cc1ccc(NC2=NC3CS(=O)(=O)CC3S2)cc1)NCc1ccccc1` (stereo unspecified)?
MrgX1 antagonist: inactive; RGS4 pot: inactive; MrgX1 PAM: inactive; RGS4 block: inactive; MrgX1 agonist: inactive

Results for Cn1ncc(N2CCN(C(=O)c3ccc(Cl)cc3)CC2)c(Cl)c1=O ?
MrgX1 antagonist: inactive; RGS4 pot: inactive; MrgX1 PAM: inactive; RGS4 block: inactive; MrgX1 agonist: inactive

Results for NS(=O)(=O)c1ccc(CNC(=O)C(Cc2ccccc2)NS(=O)(=O)c2ccccc2F)cc1 (stereo unspecified) ?
MrgX1 antagonist: inactive; RGS4 pot: inactive; MrgX1 PAM: inactive; RGS4 block: inactive; MrgX1 agonist: inactive

Results for COC(=O)c1ccc(NS(=O)(=O)c2ccccc2)o1 ?
MrgX1 antagonist: inactive; RGS4 pot: inactive; MrgX1 PAM: inactive; RGS4 block: inactive; MrgX1 agonist: inactive

Results for O=C(CNC(=O)C1CCCCC1)NC1CCCCC1 ?
MrgX1 antagonist: -4.7; RGS4 pot: inactive; MrgX1 PAM: inactive; RGS4 block: inactive; MrgX1 agonist: inactive; MrgX1 antag conf: inactive; HEK293 Ca flux: inactive; HEK293 Ca counter: inactive; HEK293 Ca cntr2: inactive

What do the screens show for `CC(C)NC(=O)c1cnc(N2CCN(c3ccccn3)CC2)c2ccccc12`?
MrgX1 antagonist: inactive; RGS4 pot: inactive; MrgX1 PAM: inactive; RGS4 block: inactive; MrgX1 agonist: inactive

Results for CCOC(=O)CSc1ncnc2c1c(-c1ccccc1)cn2-c1ccc(OC)cc1 ?
MrgX1 antagonist: -5.8; RGS4 pot: inactive; MrgX1 PAM: inactive; RGS4 block: inactive; MrgX1 agonist: inactive; MrgX1 antag conf: 71%; HEK293 Ca flux: inactive; HEK293 Ca counter: inactive; HEK293 Ca cntr2: inactive

How did COc1cccc(OC)c1C1=NC(C)(C)CO1 do in these assays?
MrgX1 antagonist: inactive; RGS4 pot: inactive; MrgX1 PAM: inactive; RGS4 block: inactive; MrgX1 agonist: inactive

How did Cc1ccc(C)c(NC(=S)N2CCN(CCO)CC2)c1 do in these assays?
MrgX1 antagonist: -4.8; RGS4 pot: inactive; MrgX1 PAM: inactive; RGS4 block: inactive; MrgX1 agonist: inactive; MrgX1 antag conf: inactive; HEK293 Ca flux: inactive; HEK293 Ca counter: inactive; HEK293 Ca cntr2: inactive

Results for CC(C)c1ccc(O)c(NC(=O)c2cncc(Br)c2)c1 ?
MrgX1 antagonist: -7.8; RGS4 pot: inactive; MrgX1 PAM: inactive; RGS4 block: inactive; MrgX1 agonist: inactive; MrgX1 antag conf: inactive; HEK293 Ca flux: inactive; HEK293 Ca counter: inactive; HEK293 Ca cntr2: inactive
